Measured values published in ChEMBL document CHEMBL4229344 (Eur J Med Chem, 2018).

Tests used:
[1] = biological target: Serine/threonine-protein kinase ICK (Homo sapiens) (UniProt Q9UPZ9); assay: Binding affinity to wild-type human partial length ICK (M1 to P314 residues) expressed in mammalian expression system assessed as residual binding level at 1 uM by Kinomescan method relative to control
[2] = biological target: Serine/threonine-protein kinase Nek2 (Homo sapiens) (UniProt P51955); assay: Binding affinity to wild-type human partial length NEK2 (M1 to K309 residues) expressed in bacterial expression system assessed as residual binding level at 1 uM by Kinomescan method relative to control
Chain of Serine/threonine-protein kinase Nek2 (Homo sapiens) (P51955 whole entry, the tested form may be a part): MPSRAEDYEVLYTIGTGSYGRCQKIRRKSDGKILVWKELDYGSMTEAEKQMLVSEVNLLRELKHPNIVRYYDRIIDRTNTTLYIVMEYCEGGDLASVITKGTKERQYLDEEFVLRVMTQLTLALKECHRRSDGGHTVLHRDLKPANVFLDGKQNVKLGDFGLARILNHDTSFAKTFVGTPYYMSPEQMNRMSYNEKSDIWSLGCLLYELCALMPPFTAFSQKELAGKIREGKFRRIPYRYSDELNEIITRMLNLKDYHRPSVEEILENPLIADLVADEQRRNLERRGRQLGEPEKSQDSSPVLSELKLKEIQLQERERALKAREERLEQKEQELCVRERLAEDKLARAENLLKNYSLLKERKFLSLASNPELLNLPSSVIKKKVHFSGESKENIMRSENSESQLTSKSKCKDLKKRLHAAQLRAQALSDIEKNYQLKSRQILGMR
In short: (§1)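 KINOMEscan competition binding against a panel of 468 purified kinases/mutants, compound tested at 1 μM; readout is relative binding activity versus control.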

[3] = biological target: Protein kinase C theta type (Homo sapiens) (UniProt Q04759); assay: Binding affinity to wild-type human partial length PRKCQ (L350 to S706 residues) expressed in bacterial expression system assessed as residual binding level at 1 uM by Kinomescan method relative to control; in short: as §1
[4] = biological target: Calcium/calmodulin-dependent protein kinase type 1D (Homo sapiens) (UniProt Q8IU85); assay: Binding affinity to wild-type human partial length CAMK1D (M1 to K299 residues) expressed in bacterial expression system assessed as residual binding level at 1 uM by Kinomescan method relative to control
In short: (§2)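 Kinome-wide competition binding screen against a panel of 468 purified kinases/mutants, with the test compound at a single concentration of 1 μM. Read-out is the relative binding activity of each kinase in the presence of compound.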

[5] = test system: Epidermal growth factor receptor (Homo sapiens), P00533 [T790M]; assay: Binding affinity to human partial length EGFR T790M mutant (R669 to G1022 residues) expressed in mammalian expression system assessed as residual binding level at 1 uM by Kinomescan method relative to control
In short: (§3)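 Kinome-wide single-concentration binding screen (KINOMEscan) at 1 μM against a panel of 468 purified kinases and mutants. Read-out is relative binding of each kinase compared with control. Selectivity across the panel was summarised as an S(10) score.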

[6] = test system: Receptor-type tyrosine-protein kinase FLT3 (Homo sapiens), P36888 [R834Q]; assay: Binding affinity to human partial length FLT3 R834Q mutant (V592 to Y969 residues) expressed in mammalian expression system assessed as residual binding level at 1 uM by Kinomescan method relative to control; in short: as §3
[7] = biological target: Cyclin-G-associated kinase (Homo sapiens) (UniProt O14976); assay: Binding affinity to wild-type human partial length GAK (G13 to Y338 residues) expressed in bacterial expression system assessed as residual binding level at 1 uM by Kinomescan method relative to control; in short: as §2
Chain of Cyclin-G-associated kinase (Homo sapiens) (O14976 whole entry, the tested form may be a part, canonical isoform): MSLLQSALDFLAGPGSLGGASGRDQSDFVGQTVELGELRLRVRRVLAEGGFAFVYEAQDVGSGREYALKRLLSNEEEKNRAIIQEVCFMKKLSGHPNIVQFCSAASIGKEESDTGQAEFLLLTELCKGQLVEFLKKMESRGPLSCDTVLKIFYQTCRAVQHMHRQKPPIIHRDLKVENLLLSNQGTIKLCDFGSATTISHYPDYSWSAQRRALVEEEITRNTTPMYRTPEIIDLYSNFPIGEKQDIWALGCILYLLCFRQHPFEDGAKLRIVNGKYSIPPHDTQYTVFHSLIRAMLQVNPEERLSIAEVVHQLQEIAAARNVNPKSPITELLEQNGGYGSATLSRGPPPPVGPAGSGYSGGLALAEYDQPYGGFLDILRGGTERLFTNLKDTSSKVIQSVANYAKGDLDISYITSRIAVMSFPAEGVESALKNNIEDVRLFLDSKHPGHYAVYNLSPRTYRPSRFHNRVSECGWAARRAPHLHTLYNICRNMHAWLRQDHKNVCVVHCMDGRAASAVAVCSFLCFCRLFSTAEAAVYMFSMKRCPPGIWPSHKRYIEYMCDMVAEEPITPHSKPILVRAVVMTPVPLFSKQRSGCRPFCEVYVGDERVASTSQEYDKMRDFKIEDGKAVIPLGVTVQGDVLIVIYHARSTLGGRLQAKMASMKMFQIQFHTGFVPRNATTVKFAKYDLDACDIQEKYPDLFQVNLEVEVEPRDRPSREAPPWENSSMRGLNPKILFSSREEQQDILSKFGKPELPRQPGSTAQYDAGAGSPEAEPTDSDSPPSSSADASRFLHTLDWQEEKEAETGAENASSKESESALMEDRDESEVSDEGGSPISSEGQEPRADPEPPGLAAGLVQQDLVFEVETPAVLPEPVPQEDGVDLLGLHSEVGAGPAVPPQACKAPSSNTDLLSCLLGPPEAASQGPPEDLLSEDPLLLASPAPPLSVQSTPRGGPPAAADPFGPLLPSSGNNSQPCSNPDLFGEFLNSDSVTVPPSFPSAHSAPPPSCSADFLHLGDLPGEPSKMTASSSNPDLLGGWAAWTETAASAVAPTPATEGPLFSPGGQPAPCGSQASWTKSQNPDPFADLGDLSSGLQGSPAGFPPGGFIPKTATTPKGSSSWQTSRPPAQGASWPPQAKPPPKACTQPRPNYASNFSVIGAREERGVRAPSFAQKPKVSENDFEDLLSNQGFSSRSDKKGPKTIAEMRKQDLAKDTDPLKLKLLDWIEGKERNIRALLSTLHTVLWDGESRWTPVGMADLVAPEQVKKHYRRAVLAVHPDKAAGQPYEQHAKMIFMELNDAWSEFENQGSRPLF

[8] = test system: Phosphatidylinositol 4,5-bisphosphate 3-kinase catalytic subunit alpha isoform (Homo sapiens), P42336 [H1047L]; assay: Binding affinity to human partial length PIK3CA H1047L mutant (R108 to N1068 residues) expressed in mammalian expression system assessed as residual binding level at 1 uM by Kinomescan method relative to control; in short: as §3
[9] = biological target: Serine/threonine-protein kinase Chk2 (Homo sapiens) (UniProt O96017); assay: Binding affinity to wild-type human partial length CHEK2 (S253 to E574 residues) expressed in bacterial expression system assessed as residual binding level at 1 uM by Kinomescan method relative to control
[10] = biological target: Serine/threonine-protein kinase MARK1 (Homo sapiens) (UniProt Q9P0L2); assay: Binding affinity to wild-type human partial length MARK1 (Q30 to T341 residues) expressed in bacterial expression system assessed as residual binding level at 1 uM by Kinomescan method relative to control
[11] = biological target: Misshapen-like kinase 1 (Homo sapiens) (UniProt Q8N4C8); assay: Binding affinity to wild-type human partial length MINK (M1 to K312 residues) expressed in mammalian expression system assessed as residual binding level at 1 uM by Kinomescan method relative to control; in short: as §2
[12] = test system: Phosphatidylinositol 4,5-bisphosphate 3-kinase catalytic subunit alpha isoform (Homo sapiens), P42336 [H1047Y]; assay: Binding affinity to human partial length PIK3CA H1047Y mutant (R108 to N1068 residues) expressed in mammalian expression system assessed as residual binding level at 1 uM by Kinomescan method relative to control; in short: as §3
[13] = biological target: Ephrin type-B receptor 2 (Homo sapiens) (UniProt P29323); assay: Binding affinity to wild-type human partial length EPHB2 (I597 to L902 residues) expressed in bacterial expression system assessed as residual binding level at 1 uM by Kinomescan method relative to control
[14] = biological target: Phosphatidylinositol 4,5-bisphosphate 3-kinase catalytic subunit beta isoform (Homo sapiens) (UniProt P42338); assay: Binding affinity to wild-type human partial length PIK3CB (P118 to S1070 residues) expressed in mammalian expression system assessed as residual binding level at 1 uM by Kinomescan method relative to control
Chain of Phosphatidylinositol 4,5-bisphosphate 3-kinase catalytic subunit beta isoform (Homo sapiens) (P42338 whole entry, looked up, the tested form may be a part, canonical isoform): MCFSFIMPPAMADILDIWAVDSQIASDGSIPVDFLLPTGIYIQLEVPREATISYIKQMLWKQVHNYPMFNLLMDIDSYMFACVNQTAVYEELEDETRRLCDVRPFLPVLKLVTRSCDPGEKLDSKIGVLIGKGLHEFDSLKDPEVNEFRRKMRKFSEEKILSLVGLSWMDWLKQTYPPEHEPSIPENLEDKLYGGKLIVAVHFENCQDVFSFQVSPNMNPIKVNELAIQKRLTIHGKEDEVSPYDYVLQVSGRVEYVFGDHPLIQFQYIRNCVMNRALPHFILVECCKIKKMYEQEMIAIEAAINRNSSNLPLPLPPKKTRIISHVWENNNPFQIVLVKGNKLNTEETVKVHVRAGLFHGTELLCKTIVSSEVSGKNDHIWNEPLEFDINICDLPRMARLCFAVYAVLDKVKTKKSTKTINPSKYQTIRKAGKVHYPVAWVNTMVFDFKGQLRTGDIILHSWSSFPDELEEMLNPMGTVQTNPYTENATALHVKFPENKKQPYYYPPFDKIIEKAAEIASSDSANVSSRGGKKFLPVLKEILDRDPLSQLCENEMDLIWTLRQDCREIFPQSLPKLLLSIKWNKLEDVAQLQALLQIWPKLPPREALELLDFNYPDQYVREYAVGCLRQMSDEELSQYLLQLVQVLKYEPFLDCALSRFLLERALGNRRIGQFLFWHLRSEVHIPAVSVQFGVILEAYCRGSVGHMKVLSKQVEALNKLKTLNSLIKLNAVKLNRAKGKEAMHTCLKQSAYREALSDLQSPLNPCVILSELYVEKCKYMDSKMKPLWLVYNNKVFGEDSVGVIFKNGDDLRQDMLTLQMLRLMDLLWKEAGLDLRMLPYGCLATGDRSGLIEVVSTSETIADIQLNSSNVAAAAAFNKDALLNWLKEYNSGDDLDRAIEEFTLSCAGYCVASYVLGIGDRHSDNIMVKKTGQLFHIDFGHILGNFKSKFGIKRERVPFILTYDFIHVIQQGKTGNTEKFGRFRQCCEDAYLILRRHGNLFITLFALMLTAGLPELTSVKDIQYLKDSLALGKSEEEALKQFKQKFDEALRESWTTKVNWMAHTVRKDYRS

[15] = biological target: Ribosomal protein S6 kinase alpha-4 (Homo sapiens) (UniProt O75676); assay: Binding affinity to wild-type human partial length C-terminal RPS6KA4 kinase domain 2 (M375 to T705 residues) expressed in mammalian expression system assessed as residual binding level at 1 uM by Kinomescan method relative to control
[16] = biological target: Platelet-derived growth factor receptor beta (Homo sapiens, UniProt P09619); assay: Binding affinity to wild-type human partial length PDGFRbeta (V582 to Y1009 residues) expressed in bacterial expression system assessed as residual binding level at 1 uM by Kinomescan method relative to control; in short: as §1
[17] = biological target: Serine/threonine-protein kinase 38-like (Homo sapiens) (UniProt Q9Y2H1); assay: Binding affinity to wild-type human partial length NDR2 (N34 to E447 residues) expressed in bacterial expression system assessed as residual binding level at 1 uM by Kinomescan method relative to control; in short: as §2
Chain of Serine/threonine-protein kinase 38-like (Homo sapiens) (Q9Y2H1 2-464 limits assumed): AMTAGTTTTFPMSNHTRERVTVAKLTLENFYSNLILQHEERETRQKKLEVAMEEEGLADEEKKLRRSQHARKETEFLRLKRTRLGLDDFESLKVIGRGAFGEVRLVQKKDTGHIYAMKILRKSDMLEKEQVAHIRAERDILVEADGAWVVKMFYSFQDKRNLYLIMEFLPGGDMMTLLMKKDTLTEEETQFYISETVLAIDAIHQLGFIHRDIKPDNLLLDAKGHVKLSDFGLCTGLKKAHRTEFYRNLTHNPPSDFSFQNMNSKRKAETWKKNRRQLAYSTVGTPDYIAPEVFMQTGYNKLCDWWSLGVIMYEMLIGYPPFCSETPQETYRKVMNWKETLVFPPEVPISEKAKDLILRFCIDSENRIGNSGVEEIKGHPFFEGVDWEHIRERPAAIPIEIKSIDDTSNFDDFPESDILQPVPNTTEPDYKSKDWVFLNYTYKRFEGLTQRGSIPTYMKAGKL

[18] = biological target: Mitogen-activated protein kinase kinase kinase 11 (Homo sapiens) (UniProt Q16584); assay: Binding affinity to wild-type human partial length MLK3 (I77 to W399 residues) expressed in bacterial expression system assessed as residual binding level at 1 uM by Kinomescan method relative to control
[19] = biological target: 3-phosphoinositide-dependent protein kinase 1 (Homo sapiens) (UniProt O15530); assay: Binding affinity to wild-type human full length PDPK1 (M1 to Q556 residues) expressed in bacterial expression system assessed as residual binding level at 1 uM by Kinomescan method relative to control
Chain of 3-phosphoinositide-dependent protein kinase 1 (Homo sapiens) (O15530 whole entry, the tested form may be a part): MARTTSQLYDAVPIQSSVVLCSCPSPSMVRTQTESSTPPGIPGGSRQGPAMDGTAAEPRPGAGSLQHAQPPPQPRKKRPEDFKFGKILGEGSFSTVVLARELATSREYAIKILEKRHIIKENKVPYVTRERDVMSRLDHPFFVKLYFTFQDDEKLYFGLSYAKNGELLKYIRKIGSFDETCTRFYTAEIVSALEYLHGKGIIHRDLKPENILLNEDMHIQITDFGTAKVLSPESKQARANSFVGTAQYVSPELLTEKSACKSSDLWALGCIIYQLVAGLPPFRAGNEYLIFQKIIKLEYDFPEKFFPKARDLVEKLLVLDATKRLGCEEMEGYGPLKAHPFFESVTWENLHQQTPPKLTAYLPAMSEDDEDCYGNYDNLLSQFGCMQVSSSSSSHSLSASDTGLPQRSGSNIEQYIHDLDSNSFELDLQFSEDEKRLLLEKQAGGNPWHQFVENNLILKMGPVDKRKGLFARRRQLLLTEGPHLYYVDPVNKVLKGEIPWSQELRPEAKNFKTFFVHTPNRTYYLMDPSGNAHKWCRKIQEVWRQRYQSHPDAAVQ
In short: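 Single-concentration KINOMEscan (DiscoverX) binding screen at 1 μM against a panel of 468 purified kinases and mutants. The read-out is binding relative to control.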

[20] = biological target: Dual specificity protein kinase CLK4 (Homo sapiens) (UniProt Q9HAZ1); assay: Binding affinity to wild-type human partial length CLK4 (R135 to K481 residues) expressed in bacterial expression system assessed as residual binding level at 1 uM by Kinomescan method relative to control; in short: as §2
[21] = biological target: Tyrosine-protein kinase SYK (Homo sapiens) (UniProt P43405); assay: Binding affinity to wild-type human partial length SYK (D354 to N635 residues) expressed in bacterial expression system assessed as residual binding level at 1 uM by Kinomescan method relative to control
[22] = biological target: Serine/threonine-protein kinase LATS1 (Homo sapiens) (UniProt O95835); assay: Binding affinity to wild-type human partial length LATS1 (Q678 to V1130 residues) expressed in bacterial expression system assessed as residual binding level at 1 uM by Kinomescan method relative to control
Chain of Serine/threonine-protein kinase LATS1 (Homo sapiens) (O95835 whole entry, the tested form may be a part): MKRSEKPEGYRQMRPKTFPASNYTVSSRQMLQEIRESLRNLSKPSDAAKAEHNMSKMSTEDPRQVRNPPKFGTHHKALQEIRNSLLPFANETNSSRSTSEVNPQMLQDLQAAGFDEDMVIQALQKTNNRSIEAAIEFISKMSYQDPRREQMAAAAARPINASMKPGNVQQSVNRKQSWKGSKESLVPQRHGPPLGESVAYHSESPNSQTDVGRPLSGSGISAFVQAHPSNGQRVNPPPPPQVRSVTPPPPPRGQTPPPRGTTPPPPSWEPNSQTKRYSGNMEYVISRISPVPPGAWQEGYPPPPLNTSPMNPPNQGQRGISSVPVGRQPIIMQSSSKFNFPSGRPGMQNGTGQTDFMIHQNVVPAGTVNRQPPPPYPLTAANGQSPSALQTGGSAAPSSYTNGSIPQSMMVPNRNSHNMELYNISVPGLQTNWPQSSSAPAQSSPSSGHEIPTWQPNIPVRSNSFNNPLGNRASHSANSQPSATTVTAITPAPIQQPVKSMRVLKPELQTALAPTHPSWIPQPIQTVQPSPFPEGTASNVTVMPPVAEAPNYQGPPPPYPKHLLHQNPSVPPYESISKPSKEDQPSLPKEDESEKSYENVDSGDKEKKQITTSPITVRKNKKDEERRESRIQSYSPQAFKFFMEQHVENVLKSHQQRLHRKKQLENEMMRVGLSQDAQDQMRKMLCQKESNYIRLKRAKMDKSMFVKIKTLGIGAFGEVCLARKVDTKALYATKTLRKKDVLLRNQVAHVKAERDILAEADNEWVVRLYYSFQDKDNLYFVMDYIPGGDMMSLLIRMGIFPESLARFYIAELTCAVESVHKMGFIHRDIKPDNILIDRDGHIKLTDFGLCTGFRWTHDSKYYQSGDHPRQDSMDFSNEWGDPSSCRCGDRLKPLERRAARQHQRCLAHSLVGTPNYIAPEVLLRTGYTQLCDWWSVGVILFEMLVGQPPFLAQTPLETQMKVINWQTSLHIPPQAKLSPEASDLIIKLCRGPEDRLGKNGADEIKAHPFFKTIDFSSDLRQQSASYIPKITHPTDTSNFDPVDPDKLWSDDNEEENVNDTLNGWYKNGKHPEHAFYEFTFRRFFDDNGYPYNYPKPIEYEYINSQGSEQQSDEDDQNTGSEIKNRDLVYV

Q: What does the source list for `Cc1ccc(NC(=O)c2ccc(CN(CCN(C)C)C(=O)c3cccnc3)cc2)cc1Nc1nccc(-c2cccnc2)n1`?
A: Activity [1]: 100%; Activity [2]: 91%; Activity [3]: 83%; Activity [4]: 84%; Activity [5]: 100%; Activity [6]: 90%; Activity [7]: 82%; Activity [8]: 88%; Activity [9]: 95%; Activity [10]: 97%; Activity [11]: 75%; Activity [12]: 76%; Activity [13]: 100%; Activity [14]: 100%; Activity [15]: 100%; Activity [16]: 0.7%; Activity [17]: 82%; Activity [18]: 100%; Activity [19]: 100%; Activity [20]: 66%; Activity [21]: 96%; Activity [22]: 98%
